Source: ChEMBL document CHEMBL4152197, “Proteolysis Targeting Chimeras (PROTACs) of Anaplastic Lymphoma Kinase (ALK)” (Eur J Med Chem, 2018)
Calls of active or inactive are those of the source. The calls are words filed in the database; no cut-off is given here.

Tests used:
[1] = target: T1, Protein cereblon/ALK tyrosine kinase receptor/Nucleophosmin (Homo sapiens) (UniProt Q9UM73+P06748+Q96SW2); test: Induction of CRL4/CRBN ubiquitin ligase-mediated NPM-ALK fusion protein degradation in human SU-DHL1 cells pretreated with MLN4924 for 2 hrs followed by compound addition at 100 nM and measured after 6 hrs by Western blot analysis; format: cell-based
[2] = target: T1, Protein cereblon/ALK tyrosine kinase receptor/Nucleophosmin (Homo sapiens); test: Induction of CRL4/CRBN ubiquitin ligase-mediated NPM-ALK fusion protein degradation in human SU-DHL1 cells assessed as reduction in STAT3 phosphorylation at Y705 residue pretreated at 100 nM for 2 hrs followed by compound washout and measured after 8 hrs by Western blot analysis; format: cell-based
Summary of the method: (§1)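 Washout in SU-DHL-1 cells: DMSO or 100 nM compound for 2 h, then a PBS wash and incubation in fresh medium for the indicated times. Lysates were immunoblotted for NPM-ALK, p-ALK Y1507 and p-STAT3 Y705, with GAPDH as the reference.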

[3] = target: T1, Protein cereblon/ALK tyrosine kinase receptor/Nucleophosmin (Homo sapiens); test: Induction of CRL4/CRBN ubiquitin ligase-mediated NPM-ALK fusion protein degradation in human SU-DHL1 cells pretreated with ceritinib for 2 hrs followed by compound addition at 100 nM and measured after 6 hrs by Western blot analysis; format: cell-based
[4] = target: T2, Protein cereblon/ALK tyrosine kinase receptor/Echinoderm microtubule-associated protein-like 4 (Homo sapiens) (UniProt Q9UM73+Q9HC35+Q96SW2); test: Induction of CRL4/CRBN ubiquitin ligase-mediated EML4-ALK fusion protein degradation in human NCI-H2228 cells assessed as reduction in EML4-ALK fusion protein levels at 60 nM after 8 to 24 hrs hrs by Western blot analysis; format: cell-based
Summary of the method: (§2)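 Time course by immunoblot. SU-DHL-1 (30 nM) or NCI-H2228 (60 nM) cells in RPMI-1640 with 10% FBS were held at a fixed degrader concentration and harvested over time up to 24 h. Lysates in Laemmli buffer were blotted for ALK fusion protein, p-ALK Y1507 and p-STAT3 Y705, with GAPDH as the loading reference.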

NCI-H2228 = test: Growth inhibition of human NCI-H2228 cells after 3 days by luminescence-based CellTiter-Glo assay; format: functional, cell-based; settings: for IC50: NCI-H2228, 72 h
[5] = target: T2, Protein cereblon/ALK tyrosine kinase receptor/Echinoderm microtubule-associated protein-like 4 (Homo sapiens); test: Induction of CRL4/CRBN ubiquitin ligase-mediated EML4-ALK fusion protein degradation in human NCI-H2228 cells assessed as reduction in STAT3 phosphorylation at Y705 residue after 16 hrs by Western blot analysis; format: cell-based
Summary of the method: (§3)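 SU-DHL-1 or NCI-H2228 cells, grown in RPMI-1640 with 10% FBS at 37 °C under 5% CO₂, were exposed to DMSO or serial dilutions of compound (up to 100 nM) for 16 h. Cells were lysed in Laemmli buffer and run on SDS-PAGE/PVDF immunoblots probed for ALK, p-ALK Y1507, STAT3, p-STAT3 Y705 and GAPDH. Band levels were normalized to GAPDH. DC50 was taken from a variable-slope fit, triplicate independent experiments, mean ± SEM.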

[6] = target: T2, Protein cereblon/ALK tyrosine kinase receptor/Echinoderm microtubule-associated protein-like 4 (Homo sapiens); test: Induction of CRL4/CRBN ubiquitin ligase-mediated EML4-ALK fusion protein degradation assessed as inhibition of ALK autophosphorylation at Y1507 residue in human NCI-H2228 cells at 60 nM after 8 to 24 hrs by Western blot analysis; format: cell-based; summary of the method: as §2
[7] = target: T3, ALK tyrosine kinase receptor (Homo sapiens, UniProt Q9UM73); test: Inhibition of ALK autophosphorylation at Y1507 residue in human SU-DHL1 cells at 100 nM after 16 hrs by Western blot analysis; format: cell-based; summary of the method: as §3
[8] = target: T2, Protein cereblon/ALK tyrosine kinase receptor/Echinoderm microtubule-associated protein-like 4 (Homo sapiens); test: Induction of CRL4/CRBN ubiquitin ligase-mediated EML4-ALK fusion protein degradation in human NCI-H2228 cells assessed as reduction in STAT3 phosphorylation at Y705 residue at 60 nM after 8 to 24 hrs by Western blot analysis; format: cell-based; summary of the method: as §2
[9] = target: T3, ALK tyrosine kinase receptor; test: Inhibition of ALK autophosphorylation at Y1507 residue in human NCI-H2228 cells after 16 hrs by Western blot analysis; format: cell-based; summary of the method: as §3
[10] = target: T3, ALK tyrosine kinase receptor; test: Inhibition of ALK autophosphorylation at Y1507 residue in human SU-DHL1 cells pretreated with MG-132 for 2 hrs followed by compound addition at 100 nM and measured after 6 hrs by Western blot analysis; format: cell-based
[11] = target: T1, Protein cereblon/ALK tyrosine kinase receptor/Nucleophosmin (Homo sapiens); test: Induction of CRL4/CRBN ubiquitin ligase-mediated NPM-ALK fusion protein degradation in human SU-DHL1 cells pretreated with pomalidomide for 2 hrs followed by compound addition at 100 nM and measured after 6 hrs by Western blot analysis; format: cell-based
[12] = target: T1, Protein cereblon/ALK tyrosine kinase receptor/Nucleophosmin (Homo sapiens); test: Induction of CRL4/CRBN ubiquitin ligase-mediated NPM-ALK fusion protein degradation in human SU-DHL1 cells pretreated with MG-132 for 2 hrs followed by compound addition at 100 nM and measured after 6 hrs by Western blot analysis; format: cell-based
[13] = target: T3, ALK tyrosine kinase receptor; test: Inhibition of ALK in human SU-DHL1 cells assessed as reduction in STAT3 phosphorylation at Y705 residue at 100 nM after 16 hrs by Western blot analysis; format: cell-based; summary of the method: as §3
[14] = target: T3, ALK tyrosine kinase receptor; test: Inhibition of ALK autophosphorylation at Y1507 residue in human SU-DHL1 cells after 16 hrs by Western blot analysis; format: cell-based; summary of the method: as §3
[15] = target: T3, ALK tyrosine kinase receptor; test: Inhibition of ALK autophosphorylation at Y1507 residue in human SU-DHL1 cells pretreated with pomalidomide for 2 hrs followed by compound addition at 100 nM and measured after 6 hrs by Western blot analysis; format: cell-based
[16] = target: T1, Protein cereblon/ALK tyrosine kinase receptor/Nucleophosmin (Homo sapiens); test: Induction of CRL4/CRBN ubiquitin ligase-mediated NPM-ALK fusion protein degradation in human SU-DHL1 cells pretreated at 100 nM for 2 hrs followed by compound washout and measured after 8 hrs by Western blot analysis; format: cell-based; summary of the method: as §1
[17] = target: T1, Protein cereblon/ALK tyrosine kinase receptor/Nucleophosmin (Homo sapiens); test: Induction of CRL4/CRBN ubiquitin ligase-mediated NPM-ALK fusion protein degradation in human SU-DHL1 cells assessed as inhibition of ALK autophosphorylation at Y1507 residue pretreated at 100 nM for 2 hrs followed by compound washout and measured after 8 hrs by Western blot analysis; format: cell-based; summary of the method: as §1
[18] = target: T3, ALK tyrosine kinase receptor; test: Inhibition of ALK autophosphorylation at Y1507 residue in human SU-DHL1 cells pretreated with MLN4924 for 2 hrs followed by compound addition at 100 nM and measured after 6 hrs by Western blot analysis; format: cell-based
SU-DHL-1 [19] = test: Toxicity against human SU-DHL1 cells assessed as cell death over 100 nM after 3 days by luminescence-based CellTiter-Glo assay; settings: su-dhl-1, 72 h
[20] = target: T1, Protein cereblon/ALK tyrosine kinase receptor/Nucleophosmin (Homo sapiens); test: Induction of CRL4/CRBN ubiquitin ligase-mediated NPM-ALK fusion protein degradation in human SU-DHL1 cells assessed as reduction in NPM-ALK fusion protein levels at 100 nM after 16 hrs by Western blot analysis; format: cell-based; parameters: scale not given: the % may be the effect or the level left; summary of the method: as §3
[21] = target: T3, ALK tyrosine kinase receptor; test: Binding affinity to wild-type human partial length ALK (I1088 to E1409 residues) expressed in mammalian expression system by KINOMEscan assay
SU-DHL-1 [22] = test: Growth inhibition of human SU-DHL1 cells after 3 days by luminescence-based CellTiter-Glo assay; format: functional, cell-based
[23] = Plasma concentration in Swiss Albino mouse at 50 mg/kg, ip after 2 hrs; format: ADME, organism-based
Summary of the method: (§4)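 Male Swiss Albino mice received a single 50 mg/kg intraperitoneal dose, with clinical signs monitored. Plasma was sampled at 30 min, 1, 2, 4, 8 and 12 h post dose. Values are the average of 3 animals ± SD.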

Mus musculus = test: Toxicity in Swiss Albino mouse assessed as drug tolerability at 50 mg/kg, ip; format: organism-based; settings: in vivo; summary of the method: as §4
[24] = Plasma concentration in Swiss Albino mouse at 50 mg/kg, ip after 12 hrs; format: ADME, organism-based; summary of the method: as §4

Structure (SMILES)	Activity [1]	Activity [2]	Activity [3]	Activity [4]	IC50 (NCI-H2228)	Activity [5]	Activity [6]	inhibition [7]	Activity [8]	inhibition [9]	inhibition [10]	Activity [11]	Activity [12]	inhibition [13]	inhibition [14]	inhibition [15]	Activity [16]	Activity [17]	inhibition [18]	Activity (SU-DHL-1 [19])	further results
Cc1cc(Nc2ncc(Cl)c(Nc3ccccc3S(=O)(=O)C(C)C)n2)c(OC(C)C)cc1C1CCN(CC(=O)NCCOCCOCCOCCOCCOCCNc2cccc3c2C(=O)N(C2CCC(=O)NC2=O)C3=O)CC1 (configuration not stated)	inactive	inactive	Active	Active	46 nM	Dose-dependent effect	Active	> 90%	Active	Dose-dependent effect	Active	inactive	inactive	> 90%	Dose-dependent effect	Active	inactive	inactive	Active	Toxic	Activity [20]: > 90%
Cc1cc(Nc2ncc(Cl)c(Nc3ccccc3S(=O)(=O)C(C)C)n2)c(OC(C)C)cc1C1CCNCC1 [CERITINIB]	–	–	–	–	–	–	–	–	–	–	–	–	–	–	–	–	–	–	–	Toxic	–
Cc1cc(Nc2ncc(Cl)c(Nc3ccccc3S(=O)(=O)C(C)C)n2)c(OC(C)C)cc1C1CCN(CC(=O)NCCOCCOCCOCCOCCOCCNc2cccc3c2C(=O)N(C2CCC(=O)N(C)C2=O)C3=O)CC1 (configuration not stated)	–	–	–	–	–	–	–	–	–	–	–	–	–	–	–	–	–	–	–	–	Kd [21]: 54 nM; growth inhibition (GI) (NCI-H2228): inactive; growth inhibition (GI) (SU-DHL-1 [22]): inactive
Cc1cc(Nc2ncc(Cl)c(Nc3ccccc3S(=O)(=O)C(C)C)n2)c(OC(C)C)cc1C1CCN(CC(=O)NCCNc2cccc3c2C(=O)N(C2CCC(=O)N(C)C2=O)C3=O)CC1 (configuration not stated)	–	–	–	–	–	–	–	–	–	–	–	–	–	–	–	–	–	–	–	–	Kd [21]: 78 nM; growth inhibition (GI) (NCI-H2228): inactive; growth inhibition (GI) (SU-DHL-1 [22]): inactive
Cc1cc(Nc2ncc(Cl)c(Nc3ccccc3S(=O)(=O)C(C)C)n2)c(OC(C)C)cc1C1CCN(CC(=O)NCCNc2cccc3c2C(=O)N(C2CCC(=O)NC2=O)C3=O)CC1 (configuration not stated)	inactive	inactive	Active	Active	33 nM	Dose-dependent effect	Active	> 90%	Active	Dose-dependent effect	Active	inactive	inactive	> 90%	Dose-dependent effect	Active	inactive	inactive	Active	Toxic	concentration at 2 h [23]: 3000 nM; Activity (Mus musculus): Non-Toxic; concentration at 12 h [24]: 340 nM; Activity [20]: > 90%
